# Assay results reported in PubChem BioAssay.
# Active and inactive are the calls of the source.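 Rule for the calls, unless noted: active = viability loss from added drug above about 55%, and viability with drug at most 40%, in both replicates (limit read from the data, passing the limit was not always enough); inconclusive = both conditions met in only one replicate; inactive = neither replicate meets both conditions.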
# Columns and labels:
# [1] = Her2 expression decrease, cell viability multiplex – SKBR3 breast tumor cells, AlphaScreen, ATP viability, primary screen (AID 461;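 active = Her2 level under about 52% in both replicate screens, with viability over 70% of control, limit read from the data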;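 for Her2 level: lower value means less Her2 protein in the cells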;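 for viability: percent of carrier control wells set as 100% viability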); conditions: SKBR3 Her2 protein level, 18-24 h, measured here: SKBR3 viability, ATP luminescence, at 10 µM
# [2] = target: Receptor tyrosine-protein kinase erbB-2 (Homo sapiens) (UniProt P04626); assay: as above; conditions: 18-24 h, at 10 µM, stronger effect = lower value
# Chain of Receptor tyrosine-protein kinase erbB-2 (Homo sapiens) (P04626 whole entry, looked up): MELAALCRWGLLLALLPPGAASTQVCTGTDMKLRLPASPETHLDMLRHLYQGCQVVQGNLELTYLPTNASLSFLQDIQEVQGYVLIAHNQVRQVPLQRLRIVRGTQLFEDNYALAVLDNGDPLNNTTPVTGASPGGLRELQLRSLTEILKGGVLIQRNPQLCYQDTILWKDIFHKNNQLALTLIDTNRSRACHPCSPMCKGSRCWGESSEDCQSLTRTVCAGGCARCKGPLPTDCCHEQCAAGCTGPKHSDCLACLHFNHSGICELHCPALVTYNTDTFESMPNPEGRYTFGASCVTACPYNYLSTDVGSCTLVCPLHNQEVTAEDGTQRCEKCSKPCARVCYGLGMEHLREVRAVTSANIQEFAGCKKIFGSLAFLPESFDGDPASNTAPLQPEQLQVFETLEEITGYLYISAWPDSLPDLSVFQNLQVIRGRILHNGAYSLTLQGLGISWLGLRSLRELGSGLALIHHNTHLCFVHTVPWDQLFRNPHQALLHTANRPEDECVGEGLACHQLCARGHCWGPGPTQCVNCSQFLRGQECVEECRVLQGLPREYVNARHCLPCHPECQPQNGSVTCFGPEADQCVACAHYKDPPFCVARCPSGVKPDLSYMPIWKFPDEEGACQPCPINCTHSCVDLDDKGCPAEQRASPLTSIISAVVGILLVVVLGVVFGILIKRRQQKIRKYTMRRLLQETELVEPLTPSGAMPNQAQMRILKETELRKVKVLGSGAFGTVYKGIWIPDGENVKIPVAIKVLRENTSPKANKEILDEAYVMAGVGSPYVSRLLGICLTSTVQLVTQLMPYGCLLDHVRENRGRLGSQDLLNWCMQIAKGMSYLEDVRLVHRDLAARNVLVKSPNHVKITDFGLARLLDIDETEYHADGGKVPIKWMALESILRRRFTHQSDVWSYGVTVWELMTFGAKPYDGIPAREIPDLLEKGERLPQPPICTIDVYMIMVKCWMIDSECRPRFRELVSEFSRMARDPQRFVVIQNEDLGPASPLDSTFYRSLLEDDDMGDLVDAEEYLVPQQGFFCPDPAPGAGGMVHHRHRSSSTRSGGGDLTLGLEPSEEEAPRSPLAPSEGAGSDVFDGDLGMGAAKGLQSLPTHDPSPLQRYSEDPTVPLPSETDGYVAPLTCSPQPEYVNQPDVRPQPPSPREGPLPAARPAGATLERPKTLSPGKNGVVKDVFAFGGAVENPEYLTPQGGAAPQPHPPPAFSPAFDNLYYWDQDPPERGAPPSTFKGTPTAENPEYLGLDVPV
# [3] = reduced viability of SK-BR-3 breast cancer cells – cell-based, 24 h, human, pilot screen (AID 572;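 active = viability at or below 10% of carrier control in both of two separate runs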;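 note: compound exposure lasted between 18 and 24 h rather than exactly 24 h; 100% = carrier-treated control wells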); conditions: SK-BR-3 viability, CellTiter-Glo luminescence, at 10 µM, stronger effect = lower value
# [4] = HUVEC growth inhibition – cell-based, human, primary screen (AID 575;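 active = viability at or below 30% in both replicate assays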;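 note: 100% = median of untreated cell wells with 0.1% DMSO on each plate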); conditions: HUVEC proliferation, CellTiter-Glo luminescence, 72 h; at 10 µM; stronger effect = lower value
# In short: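 Timing: 72 h treatment at 37 °C; material: HUVEC primary cells; technique: CellTiter-Glo luminescence measuring cellular ATP; controls: vehicle and MePR control wells; measure: percent of median DMSO-control luminescence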
# [5] = H69AR cell proliferation blockers – human, duplicate replicates, primary screen (AID 580;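 active = viability at or under a set limit in both replicates, limit being median viability minus 3 SD, cut at about 48% in these data, passing the limit was not always enough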;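 note: 100% = mean luminescence of untreated wells and 0% = no signal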); conditions: H69AR lung tumor cells viability, ATP luminescence, 72 h; at 10 µM; stronger effect = lower value
# [6] = MRP1 drug-resistance reversers in H69AR cells – cell-based, doxorubicin co-treatment, pilot screen (AID 601); conditions: CellTiter-Glo, 72 h, at 10 µM; for differential viability (reversal): stronger effect = higher value
# [7] = yeast transport mutant growth inhibition pilot in 384-well plates, post-Golgi transport modulator project (AID 636; in the data active = inhibition above about 31%); conditions: absorbance 615 nm, about 18 h, stronger effect = higher value
# [8] = growth suppression of yeast trafficking mutant, preliminary HTS, modulators of trafficking downstream of Golgi apparatus project, 1536-format plate, OD 615 nm (AID 637; in the data active = inhibition above about 30%); conditions: yeast transport mutant growth, absorbance 615 nm, 18 h; stronger effect = higher value
# [9] = H69AR cells + 2 uM doxorubicin, measured here: viability with 2 uM doxorubicin, stronger effect = lower value
# [10] = H69AR cells, compound alone cytotoxicity
Structure (SMILES),viability [1],Her2 level [2],viability [3],viability [4],viability [5],differential viability (reversal) ([6]; H69AR cells + 2 uM doxorubicin),"viability [6, 9]","viability [6, 10]",inhibition [7],inhibition [8]
COc1ccc(N(C(=O)c2ccco2)C(C(=O)NC2CCCC2)c2ccc(N(C)C)cc2)cc1OC (stereo not given),100%,123% (inactive),100% (inactive),91.2% (inactive),90% (inactive),-14.6% (inactive),105%,90%,-1.3% (inactive),-8.5% (inactive)
O=c1oc2ccccc2n1CCc1ccccc1,109%,97.5% (inactive),109% (inactive),84.6% (inactive),93.7% (inactive),9.07% (inactive),84.6%,93.7%,-5.92% (inactive),0.98% (inactive)
COc1cccc(C2=NOC(C(=O)Nc3ccc(C(C)=O)cc3)C2)c1 (stereo not given),96%,98.5% (inactive),96% (inactive),96.6% (inactive),100% (inactive),16.6% (inactive),83.6%,100%,-1.58% (inactive),-4.73% (inactive)
Cc1noc(C)c1S(=O)(=O)N1CCCC(C(=O)NCCc2ccc(Cl)cc2)C1 (stereo not given),89%,82% (inactive),89% (inactive),98.1% (inactive),97.1% (inactive),5.35% (inactive),91.7%,97.1%,-5.34% (inactive),4.76% (inactive)
COC(=O)CCC(=O)Nc1cccc(Cl)c1,118%,87% (inactive),118% (inactive),90.1% (inactive),85.4% (inactive),-5.69% (inactive),91.1%,85.4%,-0.65% (inactive),-2.54% (inactive)
CCCOC(=O)c1ccc(-c2c(C)noc2-c2ccc(OC)cc2O)o1,98%,74.5% (inactive),98% (inactive),46.3% (inactive),75.8% (inactive),-10.3% (inactive),86%,75.8%,-4.81% (inactive),-9.33% (inactive)
CC1=CCC2C(=O)N(c3nc(C)cc(C)n3)C(=O)C2C1 (stereo not given),110%,80% (inactive),110% (inactive),101% (inactive),91.1% (inactive),-3.95% (inactive),95%,91.1%,-6.71% (inactive),0.48% (inactive)
Cc1csc2nc(CSc3nc4ccccc4o3)c(Br)n12,84.5%,60% (inactive),84.5% (inactive),85.6% (inactive),83% (inactive),3.21% (inactive),79.8%,83%,-3.87% (inactive),10.5% (inactive)
Brc1ccc(-c2cn3cccnc3n2)cc1,130%,97.5% (inactive),130% (inactive),86.3% (inactive),104% (inactive),6.97% (inactive),97.1%,104%,-3.87% (inactive),0.97% (inactive)
COc1ccc(CN(CC(=O)NCC2CCCO2)C(=O)CNS(=O)(=O)c2ccc(C)cc2)cc1 (stereo not given),107%,102% (inactive),107% (inactive),96.3% (inactive),97.2% (inactive),2.2% (inactive),95%,97.2%,-0.53% (inactive),-6.23% (inactive)
Cc1cc(C(=O)NCCCN2CCOCC2)n(-c2ccccc2)n1,94.5%,100% (inactive),94.5% (inactive),106% (inactive),102% (inactive),9.44% (inactive),92.2%,102%,-2.27% (inactive),3.61% (inactive)
O=C(Cn1nnc(-c2ccncc2)n1)Nc1ccc2c(c1)CCC2,112%,93.5% (inactive),112% (inactive),107% (inactive),110% (inactive),13.3% (inactive),96.4%,110%,-6.45% (inactive),2.38% (inactive)
O=C(OCc1nnc(-c2ccccc2)o1)C1=COCCO1,100%,94% (inactive),100% (inactive),101% (inactive),92.1% (inactive),-0.965% (inactive),93%,92.1%,-8.67% (inactive),-1.97% (inactive)
Cc1nc(NC(=O)C2CC3CCCC(C2)C3=O)sc1C (stereo not given),99.5%,99.5% (inactive),99.5% (inactive),95% (inactive),82.8% (inactive),-2.88% (inactive),85.7%,82.8%,0.39% (inactive),-6.39% (inactive)
CCCCn1c(SCC(=O)Nc2ccc(OC)cc2)nc2ccc(N3CCOCC3)cc2c1=O,94.5%,86% (inactive),94.5% (inactive),72.4% (inactive),89.6% (inactive),0.605% (inactive),89%,89.6%,-2.8% (inactive),0.16% (inactive)
CN1C(=O)CSc2ccc(NC(=O)N3CCN(c4ccccn4)CC3)cc21,102%,88.5% (inactive),102% (inactive),58.2% (inactive),91.3% (inactive),12.2% (inactive),79.1%,91.3%,-0.4% (inactive),3.61% (inactive)
COc1cc(S(=O)(=O)N2CCOCC2)ccc1NC(=O)COC(=O)c1ccccn1,114%,92% (inactive),114% (inactive),85.8% (inactive),84.8% (inactive),-12.8% (inactive),97.6%,84.8%,-6.71% (inactive),-0.18% (inactive)
CCCCOc1cccc(NC(=O)CSc2nccn2C)c1,107%,81.5% (inactive),107% (inactive),99.9% (inactive),85.3% (inactive),-1.98% (inactive),87.3%,85.3%,-7.03% (inactive),0.5% (inactive)
COc1ccc(NC(=O)CN2CCN(CC(=O)Nc3cc(OC)cc(OC)c3)CC2)cc1,79%,96.5% (inactive),79% (inactive),97.8% (inactive),83.1% (inactive),-5.3% (inactive),88.4%,83.1%,-3.77% (inactive),0.66% (inactive)
Cc1ccc(S(=O)(=O)Nc2nc3ccccc3nc2NCc2ccco2)cc1,114%,93.5% (inactive),114% (inactive),86.7% (inactive),22.5% (active),0.645% (inactive),21.9%,22.5%,-5.47% (inactive),-6.51% (inactive)
Nn1c(SCC(=O)Nc2ccc3c(c2)OCCO3)nnc1C(F)(F)F,88.5%,78.5% (inactive),88.5% (inactive),88.3% (inactive),80.9% (inactive),-7.85% (inactive),88.8%,80.9%,-2.5% (inactive),1.27% (inactive)
Cc1ccc(S(=O)(=O)N2C(=O)CCC2C(=O)Nc2ccc3c(c2)OCCO3)cc1 (stereo not given),109%,96.5% (inactive),109% (inactive),93.6% (inactive),89.7% (inactive),-4.12% (inactive),93.8%,89.7%,-1.69% (inactive),-1.67% (inactive)
COc1ccc2[nH]c(=O)c(CN(CC3CCCO3)C(=O)Nc3ccc(F)cc3)cc2c1 (stereo not given),84.5%,113% (inactive),84.5% (inactive),26.1% (active),39.4% (active),-8.38% (inactive),47.8%,39.4%,-0.68% (inactive),2.46% (inactive)
COC(=O)c1ccc(NC(=O)CN2C(=O)CSC2=O)cc1,104%,93% (inactive),104% (inactive),90.1% (inactive),106% (inactive),12% (inactive),94.4%,106%,-4.67% (inactive),2.3% (inactive)
COc1cc(-c2nnc(SCC(=O)c3ccc(C)cc3)o2)cc(OC)c1OC,90%,97.5% (inactive),90% (inactive),64.8% (inactive),74.5% (inactive),-19.7% (inactive),94.2%,74.5%,-1.45% (inactive),0.16% (inactive)
Cc1cccc(-n2ccnc2SCC(=O)Nc2cc(C)on2)c1,96%,102% (inactive),96% (inactive),96.3% (inactive),99.1% (inactive),18.6% (inactive),80.4%,99.1%,0.79% (inactive),-4.91% (inactive)
COc1ccc(CC(=O)NC2CCN(CC(=O)Nc3ccc4c(c3)OCCO4)CC2)cc1OC,97.5%,132% (inactive),97.5% (inactive),88.2% (inactive),106% (inactive),17% (inactive),89.1%,106%,-2.37% (inactive),-5.33% (inactive)
COC(=O)Nc1ccc(C)cc1NC(=O)OC,86.5%,102% (inactive),86.5% (inactive),96.4% (inactive),107% (inactive),7.78% (inactive),99.5%,107%,0.67% (inactive),-6.61% (inactive)
CCn1c(=O)cc(SCC(=O)N2CCOCC2)c2ccccc21,92%,75% (inactive),92% (inactive),63.1% (inactive),85.4% (inactive),17.4% (inactive),68%,85.4%,-6.05% (inactive),-3.45% (inactive)
